Measured values reported in ChEMBL document CHEMBL4627325, “Rational modifications, synthesis and biological evaluation of new potential antivirals for RSV designed to target the M2-1 protein” (Bioorg Med Chem, 2020).

Assays:
Human orthopneumovirus [1] = test: Antiviral activity against Respiratory syncytial virus A strain Long infected in Hep2 cells assessed as reduction in virus-induced cytopathic effect after 5 days by microscopic analysis; type: functional, organism-based; settings: HEp-2, 120 h
Procedure, shortened: (§1)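 HEp-2 cells seeded 5×10^3/well in DMEM with 2% heat-inactivated FBS and 1% NEAA, 37°C, 5% CO₂; next day medium replaced with 1:2 serial dilutions of compound (eight concentrations, 0.7-100 μM) and infected with RSV-A Long or RSV-B Wash at moi 0.01 CCID₅₀/cell. CPE scored microscopically (0–5) at day 5; EC₅₀ by logarithmic interpolation as 50% protection; mean of ≥2 independent experiments.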

[2] = Cytotoxicity against human Hep2 cells assessed as reduction in cell viability measured after 5 days by MTS assay; type: cell-based; settings: HEp-2 cells
Procedure, shortened: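 Uninfected HEp-2 cultures set up as for the antiviral assay (5×10^3 cells/well, DMEM with 2% FBS and 1% NEAA, 37°C, 5% CO₂) and treated with serial 1:2 compound dilutions; metabolic activity quantified at day 5 by MTS readout to give CC₅₀; mean of ≥2 independent experiments.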

Human orthopneumovirus [3] = test: Antiviral activity against Respiratory syncytial virus B infected in Hep2 cells assessed as reduction in virus-induced cytopathic effect after 5 days by microscopic analysis; type: functional, organism-based; settings: HEp-2, 120 h; procedure, shortened: as §1

| EC50 (Human orthopneumovirus [1]) | EC50 (Human orthopneumovirus [3]) | Compound | CC50 at 120 h [2] |
| --- | --- | --- | --- |
| 35.3 µM | 12.5 µM | O=S(=O)(c1ccccc1)N1CCN(C(=S)SCc2nc3ccccc3s2)CC1 | > 100 µM |
| 8.3 µM | 3.9 µM | S=C(SCc1nc2ccccc2s1)N1CCN(Cc2ccccc2)CC1 | > 100 µM |
|  | 3 µM | COc1ccc(CN2CCN(C(=S)SCc3nc4ccccc4s3)CC2)cc1 | > 100 µM |
|  | 2.2 µM | CC(C)(C)c1ccc(CN2CCN(C(=S)SCc3nc4ccccc4s3)CC2)cc1 | 71.7 µM |
| 4.97 µM |  | Cc1ccc(CN2CCN(C(=S)SCc3nc4ccccc4s3)CC2)c(C)c1 | > 100 µM |
| 11.8 µM | 3 µM | Cc1cccc(CN2CCN(C(=S)SCc3nc4ccccc4s3)CC2)c1 | > 100 µM |
| 3.3 µM | 3.8 µM | FC(F)(F)c1cccc(CN2CCN(C(=S)SCc3nc4ccccc4s3)CC2)c1 | > 100 µM |
| 44.1 µM | 24.8 µM | O=C(c1ccccc1)N1CCN(C(=S)SCc2nc3ccccc3s2)CC1 | 45 µM |
| 4.4 µM | 1.3 µM | S=C(SCc1nc2ccccc2s1)N1CCN(c2ccccc2)CC1 | > 100 µM |
|  | 1.32 µM | Cc1ccc(CN2CCN(C(=S)SCc3nc4ccccc4s3)CC2)cc1 | > 100 µM |
| 10.4 µM | 20.6 µM | Cc1ccccc1CN1CCN(C(=S)SCc2nc3ccccc3s2)CC1 | > 100 µM |
| 14.8 µM | 3.9 µM | COC(=O)c1ccc(CN2CCN(C(=S)SCc3nc4ccccc4s3)CC2)cc1 | > 100 µM |
| 42.2 µM | 20.6 µM | Cc1cc(C)c(CN2CCN(C(=S)SCc3nc4ccccc4s3)CC2)c(C)c1 | > 100 µM |
| 4.4 µM | 2.5 µM | Fc1ccc(CN2CCN(C(=S)SCc3nc4ccccc4s3)CC2)cc1 | > 100 µM |
| 40.8 µM | 4 µM | CCOC(=O)c1ccc(CN2CCN(C(=S)SCc3nc4ccccc4s3)CC2)cc1 | > 100 µM |
| 3.31 µM |  | FC(F)(F)c1ccc(CN2CCN(C(=S)SCc3nc4ccccc4s3)CC2)cc1 | > 100 µM |
| 7.7 µM |  | S=C(SCc1nc2ccccc2s1)N1CCN(CCc2ccccc2)CC1 | > 100 µM |
| 2.6 µM | 2.6 µM | Nc1ccn([C@@H]2O[C@@](CO)(CCl)[C@@H](O)[C@H]2F)c(=O)n1 [ALS-8112] | > 100 µM |
